Data taken from ChEMBL document CHEMBL4689842, “EUbOPEN Chemogenomics Library wave 1” (2021).

Test system: U2OS
Test: Multiplex assay against U2OS
Format: toxicity, cell-based
Settings: human
How it was run: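 With compound added, live cells were imaged on a CQ1 microscope at 37°C and 5% CO2; staining with Hoechst33342, BioTracker Green Microtubule Cytoskeleton Dye, MitoTracker Red and Annexin V Alexa Fluor 680 had been done at seeding. The CellPathfinder machine-learning gating scheme split cells into Hoechst high-intensity objects or normal cells, normal cells into healthy, pyknosed or fragmented nuclei, and pyknosed cells into mitotic or apoptotic. The tubulin, mitochondrial-mass and membrane-permeability phenotypes are per cents of healthy-nucleus cells.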

[1] = 12 h, 1 µM, compound concentration 1 uM, replicate 1
[2] = 12 h, 1 µM, compound concentration 1 uM, replicate 2
[3] = 12 h, 10 µM, compound concentration 10 uM, replicate 1
[4] = 12 h, 10 µM, compound concentration 10 uM, replicate 2
[5] = 24 h, 1 µM, compound concentration 1 uM, replicate 1
[6] = 24 h, 1 µM, compound concentration 1 uM, replicate 2
[7] = 24 h, 10 µM, compound concentration 10 uM, replicate 1
[8] = 24 h, 10 µM, compound concentration 10 uM, replicate 2
[9] = 48 h, 1 µM, compound concentration 1 uM, replicate 1
[10] = 48 h, 1 µM, compound concentration 1 uM, replicate 2
[11] = 48 h, 10 µM, compound concentration 10 uM, replicate 1
[12] = 48 h, 10 µM, compound concentration 10 uM, replicate 2

## CN(C)C(=O)N[C@H]1CC[C@H](CCN2CCN(c3cccc(Cl)c3Cl)CC2)CC1.Cl [CARIPRAZINE HYDROCHLORIDE]
[1]
  Population Apoptotic (%): 20%
  Population Fragmented Nuclei (%): 14%
  Population Healthy Nuclei (%): 79%
  Population Hoechst High Intensity Objects (%): 8%
  Population Membrane Permeable-Phenotype (%): 4%
  Population Mitotic Cells (%): 80%
  Population Normal (%): 91%
  Population Pyknosed Nuclei (%): 6%
  Population Tubulin-Different-Phenotype (%): 14%
  Total Cell Count: 84
[2]
  Population Apoptotic (%): 60%
  Population Fragmented Nuclei (%): 7%
  Population Healthy Nuclei (%): 84%
  Population Hoechst High Intensity Objects (%): 6%
  Population Membrane Permeable-Phenotype (%): 6%
  Population Mitochondria Different-Phenotype (%): 29%
  Population Mitotic Cells (%): 40%
  Population Normal (%): 93%
  Population Pyknosed Nuclei (%): 8%
  Population Tubulin-Different-Phenotype (%): 22%
  Total Cell Count: 61
[3]
  Population Apoptotic (%): 50%
  Population Fragmented Nuclei (%): 15%
  Population Healthy Nuclei (%): 59%
  Population Hoechst High Intensity Objects (%): 8%
  Population Membrane Permeable-Phenotype (%): 14%
  Population Mitochondria Different-Phenotype (%): 97%
  Population Mitotic Cells (%): 50%
  Population Normal (%): 91%
  Population Tubulin-Different-Phenotype (%): 100%
  Total Cell Count: 78
[4]
  Population Apoptotic (%): 36%
  Population Fragmented Nuclei (%): 17%
  Population Healthy Nuclei (%): 57%
  Population Hoechst High Intensity Objects (%): 3%
  Population Membrane Permeable-Phenotype (%): 47%
  Population Mitochondria Different-Phenotype (%): 95%
  Population Mitotic Cells (%): 63%
  Population Normal (%): 96%
  Population Pyknosed Nuclei (%): 25%
  Population Tubulin-Different-Phenotype (%): 95%
  Total Cell Count: 79
[5]
  Population Apoptotic (%): 41%
  Population Fragmented Nuclei (%): 13%
  Population Healthy Nuclei (%): 73%
  Population Hoechst High Intensity Objects (%): 9%
  Population Membrane Permeable-Phenotype (%): 4%
  Population Mitochondria Different-Phenotype (%): 17%
  Population Mitotic Cells (%): 58%
  Population Normal (%): 90%
  Population Pyknosed Nuclei (%): 13%
  Population Tubulin-Different-Phenotype (%): 8%
  Total Cell Count: 102
[6]
  Population Apoptotic (%): 66%
  Population Fragmented Nuclei (%): 6%
  Population Healthy Nuclei (%): 84%
  Population Hoechst High Intensity Objects (%): 4%
  Population Membrane Permeable-Phenotype (%): 7%
  Population Mitochondria Different-Phenotype (%): 22%
  Population Mitotic Cells (%): 33%
  Population Normal (%): 95%
  Population Pyknosed Nuclei (%): 9%
  Population Tubulin-Different-Phenotype (%): 14%
  Total Cell Count: 67
[7]
  Population Apoptotic (%): 57%
  Population Fragmented Nuclei (%): 13%
  Population Healthy Nuclei (%): 57%
  Population Hoechst High Intensity Objects (%): 13%
  Population Membrane Permeable-Phenotype (%): 28%
  Population Mitochondria Different-Phenotype (%): 97%
  Population Mitotic Cells (%): 42%
  Population Normal (%): 86%
  Population Pyknosed Nuclei (%): 28%
  Total Cell Count: 84
[8]
  Population Apoptotic (%): 94%
  Population Fragmented Nuclei (%): 23%
  Population Healthy Nuclei (%): 55%
  Population Hoechst High Intensity Objects (%): 3%
  Population Membrane Permeable-Phenotype (%): 42%
  Population Mitochondria Different-Phenotype (%): 95%
  Population Mitotic Cells (%): 5%
  Population Normal (%): 96%
  Population Pyknosed Nuclei (%): 20%
  Population Tubulin-Different-Phenotype (%): 95%
  Total Cell Count: 87
[9]
  Population Apoptotic (%): 27%
  Population Fragmented Nuclei (%): 9%
  Population Hoechst High Intensity Objects (%): 6%
  Population Membrane Permeable-Phenotype (%): 0%
  Population Mitochondria Different-Phenotype (%): 12%
  Population Mitotic Cells (%): 72%
  Population Normal (%): 93%
  Population Pyknosed Nuclei (%): 8%
  Population Tubulin-Different-Phenotype (%): 7%
  Total Cell Count: 140
[10]
  Population Apoptotic (%): 50%
  Population Fragmented Nuclei (%): 6%
  Population Healthy Nuclei (%): 82%
  Population Hoechst High Intensity Objects (%): 2%
  Population Membrane Permeable-Phenotype (%): 9%
  Population Mitochondria Different-Phenotype (%): 15%
  Population Mitotic Cells (%): 50%
  Population Normal (%): 97%
  Population Pyknosed Nuclei (%): 10%
  Population Tubulin-Different-Phenotype (%): 13%
  Total Cell Count: 94
[11]
  Population Apoptotic (%): 79%
  Population Fragmented Nuclei (%): 12%
  Population Healthy Nuclei (%): 59%
  Population Hoechst High Intensity Objects (%): 13%
  Population Membrane Permeable-Phenotype (%): 26%
  Population Mitochondria Different-Phenotype (%): 96%
  Population Mitotic Cells (%): 20%
  Population Normal (%): 86%
  Population Pyknosed Nuclei (%): 27%
  Population Tubulin-Different-Phenotype (%): 96%
  Total Cell Count: 101
[12]
  Population Apoptotic (%): 70%
  Population Fragmented Nuclei (%): 20%
  Population Healthy Nuclei (%): 53%
  Population Hoechst High Intensity Objects (%): 2%
  Population Membrane Permeable-Phenotype (%): 42%
  Population Mitochondria Different-Phenotype (%): 89%
  Population Mitotic Cells (%): 29%
  Population Normal (%): 97%
  Population Pyknosed Nuclei (%): 25%
  Population Tubulin-Different-Phenotype (%): 82%
  Total Cell Count: 108

## C[C@@H](NCCCc1cccc(C(F)(F)F)c1)c1cccc2ccccc12.Cl [CINACALCET HYDROCHLORIDE]
[1]
  Population Fragmented Nuclei (%): 6%
  Population Healthy Nuclei (%): 79%
  Population Hoechst High Intensity Objects (%): 5%
  Population Membrane Permeable-Phenotype (%): 4%
  Population Mitochondria Different-Phenotype (%): 30%
  Population Normal (%): 94%
  Population Pyknosed Nuclei (%): 13%
  Population Tubulin-Different-Phenotype (%): 40%
  Total Cell Count: 184
[2]
  Population Apoptotic (%): 33%
  Population Fragmented Nuclei (%): 10%
  Population Healthy Nuclei (%): 76%
  Population Hoechst High Intensity Objects (%): 9%
  Population Membrane Permeable-Phenotype (%): 11%
  Population Mitochondria Different-Phenotype (%): 22%
  Population Mitotic Cells (%): 66%
  Population Normal (%): 90%
  Population Pyknosed Nuclei (%): 12%
  Population Tubulin-Different-Phenotype (%): 36%
  Total Cell Count: 52
[3]
  Population Apoptotic (%): 41%
  Population Fragmented Nuclei (%): 14%
  Population Healthy Nuclei (%): 60%
  Population Hoechst High Intensity Objects (%): 9%
  Population Membrane Permeable-Phenotype (%): 22%
  Population Mitotic Cells (%): 58%
  Population Normal (%): 90%
  Population Pyknosed Nuclei (%): 24%
  Population Tubulin-Different-Phenotype (%): 98%
  Total Cell Count: 155
[4]
  Population Apoptotic (%): 88%
  Population Fragmented Nuclei (%): 20%
  Population Healthy Nuclei (%): 23%
  Population Hoechst High Intensity Objects (%): 7%
  Population Membrane Permeable-Phenotype (%): 33%
  Population Mitochondria Different-Phenotype (%): 93%
  Population Mitotic Cells (%): 11%
  Population Normal (%): 92%
  Population Pyknosed Nuclei (%): 55%
  Population Tubulin-Different-Phenotype (%): 93%
  Total Cell Count: 68
[5]
  Population Apoptotic (%): 29%
  Population Fragmented Nuclei (%): 5%
  Population Healthy Nuclei (%): 82%
  Population Hoechst High Intensity Objects (%): 3%
  Population Membrane Permeable-Phenotype (%): 4%
  Population Mitochondria Different-Phenotype (%): 20%
  Population Mitotic Cells (%): 70%
  Population Normal (%): 96%
  Population Pyknosed Nuclei (%): 12%
  Population Tubulin-Different-Phenotype (%): 20%
  Total Cell Count: 205
[6]
  Population Apoptotic (%): 36%
  Population Fragmented Nuclei (%): 8%
  Population Healthy Nuclei (%): 69%
  Population Hoechst High Intensity Objects (%): 7%
  Population Membrane Permeable-Phenotype (%): 5%
  Population Mitochondria Different-Phenotype (%): 26%
  Population Mitotic Cells (%): 63%
  Population Normal (%): 92%
  Population Pyknosed Nuclei (%): 22%
  Population Tubulin-Different-Phenotype (%): 17%
  Total Cell Count: 53
[7]
  Population Apoptotic (%): 72%
  Population Fragmented Nuclei (%): 14%
  Population Healthy Nuclei (%): 51%
  Population Hoechst High Intensity Objects (%): 6%
  Population Membrane Permeable-Phenotype (%): 46%
  Population Mitochondria Different-Phenotype (%): 97%
  Population Mitotic Cells (%): 28%
  Population Normal (%): 93%
  Population Pyknosed Nuclei (%): 34%
  Population Tubulin-Different-Phenotype (%): 100%
  Total Cell Count: 157
[8]
  Population Apoptotic (%): 92%
  Population Fragmented Nuclei (%): 15%
  Population Healthy Nuclei (%): 32%
  Population Hoechst High Intensity Objects (%): 24%
  Population Membrane Permeable-Phenotype (%): 52%
  Population Mitochondria Different-Phenotype (%): 88%
  Population Mitotic Cells (%): 7%
  Population Normal (%): 75%
  Population Pyknosed Nuclei (%): 51%
  Population Tubulin-Different-Phenotype (%): 82%
  Total Cell Count: 69
[9]
  Population Apoptotic (%): 38%
  Population Fragmented Nuclei (%): 8%
  Population Healthy Nuclei (%): 80%
  Population Hoechst High Intensity Objects (%): 2%
  Population Membrane Permeable-Phenotype (%): 3%
  Population Mitochondria Different-Phenotype (%): 11%
  Population Mitotic Cells (%): 61%
  Population Normal (%): 97%
  Population Pyknosed Nuclei (%): 11%
  Population Tubulin-Different-Phenotype (%): 16%
  Total Cell Count: 293
[10]
  Population Apoptotic (%): 54%
  Population Fragmented Nuclei (%): 14%
  Population Healthy Nuclei (%): 70%
  Population Hoechst High Intensity Objects (%): 6%
  Population Membrane Permeable-Phenotype (%): 8%
  Population Mitochondria Different-Phenotype (%): 18%
  Population Mitotic Cells (%): 45%
  Population Normal (%): 93%
  Population Pyknosed Nuclei (%): 15%
  Population Tubulin-Different-Phenotype (%): 12%
  Total Cell Count: 75
[11]
  Population Apoptotic (%): 70%
  Population Fragmented Nuclei (%): 26%
  Population Healthy Nuclei (%): 33%
  Population Hoechst High Intensity Objects (%): 7%
  Population Membrane Permeable-Phenotype (%): 58%
  Population Mitochondria Different-Phenotype (%): 96%
  Population Mitotic Cells (%): 29%
  Population Normal (%): 92%
  Population Pyknosed Nuclei (%): 39%
  Population Tubulin-Different-Phenotype (%): 98%
  Total Cell Count: 176
[12]
  Population Apoptotic (%): 91%
  Population Fragmented Nuclei (%): 18%
  Population Healthy Nuclei (%): 35%
  Population Hoechst High Intensity Objects (%): 22%
  Population Membrane Permeable-Phenotype (%): 78%
  Population Mitochondria Different-Phenotype (%): 89%
  Population Mitotic Cells (%): 8%
  Population Normal (%): 77%
  Population Pyknosed Nuclei (%): 45%
  Population Tubulin-Different-Phenotype (%): 94%
  Total Cell Count: 68
